Reference: ChEMBL document CHEMBL1149606, “Synthesis, 3D-QSAR, and docking studies of 1-phenyl-1H-1,2,3-triazoles as selective antagonists for beta3 over alpha1beta2gamma2 GABA receptors” (Bioorg Med Chem, 2007)

How the values were obtained:
[1] = species on record: Homo sapiens; experiment: Selectivity for human GABA-beta-3 receptor over human GABA alpha-1-beta-2-gamma-2 receptor
How it was run: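 Selectivity from [³H]EBOB competition binding run separately on each receptor. β3 assay: membranes (50 µg protein) from hygromycin-selected Drosophila S2 cells stably expressing human β3, copper sulfate-induced 24 h before harvest; 0.5 nM [³H]EBOB, 10 mM Na phosphate/300 mM NaCl pH 7.5, 22 °C, 70 min. α1β2γ2 assay: membranes (150 µg) from stable HEK-293 cells; 1 nM [³H]EBOB, 50 mM Na phosphate/200 mM NaCl pH 7.4, 25 °C, 90 min. Both assays: GF/B filtration, scintillation counting, nonspecific binding with 5 µM EBOB, ≥3 repeats, probit IC50, then Cheng–Prusoff Ki (Kd 5.0 and 10.7 nM).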

[2] = target: GABA A receptor alpha-1/beta-2/gamma-2 (Homo sapiens); experiment: Displacement of [3H]EBOB from human recombinant GABA alpha-1-beta-2-gamma-2 receptor expressed in HEK293 cells
[3] = target: T1, Gamma-aminobutyric acid receptor subunit beta-3 (Homo sapiens, UniProt P28472); experiment: Displacement of [3H]EBOB from human recombinant GABAbeta3 receptor expressed in HEK293 cells; assay type: cell-based
T1 sequence (P28472 whole entry): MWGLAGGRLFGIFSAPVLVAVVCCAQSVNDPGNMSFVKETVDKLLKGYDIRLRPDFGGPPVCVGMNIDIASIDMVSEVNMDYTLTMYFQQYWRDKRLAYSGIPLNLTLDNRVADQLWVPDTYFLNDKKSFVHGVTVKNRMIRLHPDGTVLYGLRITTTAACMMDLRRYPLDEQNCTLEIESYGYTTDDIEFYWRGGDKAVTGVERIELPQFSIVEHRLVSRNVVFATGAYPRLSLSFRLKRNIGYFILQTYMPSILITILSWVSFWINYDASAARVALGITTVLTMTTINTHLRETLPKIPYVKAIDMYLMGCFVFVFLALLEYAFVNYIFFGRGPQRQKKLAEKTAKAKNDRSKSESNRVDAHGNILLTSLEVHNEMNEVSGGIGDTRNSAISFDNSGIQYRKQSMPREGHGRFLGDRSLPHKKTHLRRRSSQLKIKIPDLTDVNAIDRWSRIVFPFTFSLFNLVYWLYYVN

[4] = system: Musca domestica; experiment: Insecticidal activity against house fly WHO/SRS assessed as mortality after 24 hrs; assay type: functional
How it was run: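 Adult female houseflies, 3–5 days post-emergence, pretreated with piperonyl butoxide (10 µg in 1 µL acetone) 1 h before topical thoracic dosing of compound in 1 µL acetone at several doses; 30 flies per dose, kept at 25 °C with sugar and water. Mortality read at 24 h, three repeats; LD50 by probit on mean mortality.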

`CCCCc1cn(-c2c(Cl)cc(C(F)(F)F)cc2Cl)nn1` was tested, and the Ratio Ki [1] was 362 and the Ki [2] was 1.01 µM.
In the case of `CCCc1nnn(-c2c(Cl)cc(C(F)(F)F)cc2Cl)c1CCC`, the Ratio Ki [1] is reported as > 71.5, the Ki [3] is reported as 0.128 µM and the Ki [2] is reported as > 9.15 µM.
In the case of `CCCCCc1cnnn1-c1c(Cl)cc(C(F)(F)F)cc1Cl`, the Ratio Ki [1] is reported as > 6.58 and the Ki [2] is reported as > 9.15 µM.
`CCCc1c(CO)nnn1-c1c(Cl)cc(C(F)(F)F)cc1Cl` was tested, and the Ratio Ki [1] was > 2.65, the Ki [3] was 3.45 µM and the Ki [2] was > 9.15 µM.
`Nc1c(-c2ccccc2)nnn1-c1c(Cl)cc(C(F)(F)F)cc1Cl` gave a Ratio Ki [1] of 57.1 and a Ki [2] of 1.16 µM.
In the case of `CCCc1nnn(-c2c(Cl)cc(C(F)(F)F)cc2Cl)c1C`, the Ratio Ki [1] is reported as 166, the Ki [3] is reported as 0.00194 µM and the Ki [2] is reported as 0.322 µM.
In the case of `CCCCc1cnnn1-c1c(Cl)cc(Br)cc1Cl`, the Ratio Ki [1] is reported as > 11.7 and the Ki [2] is reported as > 9.15 µM.
Work on `FC(F)(F)c1cc(Cl)c(-n2cc(CCCCl)nn2)c(Cl)c1` yielded a Ratio Ki [1] of 378 and a Ki [2] of 0.616 µM.
For `C#Cc1ccc(-n2nncc2CCCC)cc1`, the Ratio Ki [1] was > 1.21 and the Ki [2] was > 9.15 µM.
In the case of `FC(F)(F)c1cc(Cl)c(-n2nncc2-c2ccccc2)c(Cl)c1`, the Ratio Ki [1] is reported as > 19.3 and the Ki [2] is reported as > 9.15 µM.
`CCCCc1cn(-c2ccc(Br)cc2)nn1` was tested, and the Ratio Ki [1] was > 2.87 and the Ki [2] was > 9.15 µM.
For `CCCCc1cn(-c2c(Cl)cc(Br)cc2Cl)nn1`, the Ratio Ki [1] was > 293 and the Ki [2] was > 9.15 µM.
With `CCCc1c(CC)nnn1-c1c(Cl)cc(C(F)(F)F)cc1Cl` the Ratio Ki [1] was > 194, the Ki [3] was 0.0472 µM and the Ki [2] was > 9.15 µM.
For `CCCCc1cn(-c2c(Cl)cc(Cl)cc2Cl)nn1`, the Ratio Ki [1] was > 111 and the Ki [2] was > 9.15 µM.
For `CCCc1nnn(-c2c(Br)cc(C(F)(F)F)cc2Br)c1C`, the Ratio Ki [1] was > 673, the Ki [3] was 0.0136 µM and the Ki [2] was > 9.15 µM.
For `CCc1c(C)nnn1-c1c(Cl)cc(C(F)(F)F)cc1Cl`, the Ki [3] was 0.0701 µM.
For `CCCCc1cnnn1-c1ccc(Br)cc1`, the Ratio Ki [1] was > 3.35 and the Ki [2] was > 9.15 µM.
In the case of `CCc1nnn(-c2c(Cl)cc(C(F)(F)F)cc2Cl)c1CC`, the Ki [3] is reported as 0.00427 µM.
For `FC(F)(F)c1cc(Cl)c(-n2cc(-c3ccccc3)nn2)c(Cl)c1`, the Ratio Ki [1] was > 71.5 and the Ki [2] was > 9.15 µM.
`C#Cc1cc(Cl)c(-n2cc(CCCC)nn2)c(Cl)c1` was tested, and the Ratio Ki [1] was > 264 and the Ki [2] was > 9.15 µM.
`CCc1nnn(-c2c(Cl)cc(C(F)(F)F)cc2Cl)c1C` was tested, and the Ratio Ki [1] was 150, the Ki [3] was 0.00708 µM and the Ki [2] was 1.06 µM.
`CCCc1nnn(-c2c(Cl)cc(C(F)(F)F)cc2Cl)c1CC` was tested, and the Ratio Ki [1] was > 1130, the Ki [3] was 0.00807 µM and the Ki [2] was > 9.15 µM.
With `CCCCCCc1cnnn1-c1c(Cl)cc(C(F)(F)F)cc1Cl` the Ratio Ki [1] was > 10.6 and the Ki [2] was > 9.15 µM.
For `CCCCc1cn(-c2c(Cl)cccc2Cl)nn1`, the Ratio Ki [1] was > 2.6 and the Ki [2] was > 9.15 µM.
With `CCCCc1cnnn1-c1c(Cl)cc(Cl)cc1Cl` the Ratio Ki [1] was > 2.24 and the Ki [2] was > 9.15 µM.
For `CCCc1c(C)nnn1-c1c(Cl)cc(C(F)(F)F)cc1Cl`, the Ratio Ki [1] was > 17, the Ki [3] was 0.539 µM and the Ki [2] was > 9.15 µM.
With `CC(C)(C)c1cn(-c2c(Cl)cc(C(F)(F)F)cc2Cl)nn1` the Ratio Ki [1] was 470, the LD50 [4] was 1.86 pmol and the Ki [2] was 0.39 µM.
`CCCc1cnnn1-c1c(Cl)cc(C(F)(F)F)cc1Cl` was tested, and the Ratio Ki [1] was > 12.1 and the Ki [2] was > 9.15 µM.
For `FC(F)(F)c1cc(Cl)c(-n2cc(C3CCCCC3)nn2)c(Cl)c1`, the Ratio Ki [1] was 127 and the Ki [2] was 1.5 µM.
For `CCCCCCc1cn(-c2c(Cl)cc(C(F)(F)F)cc2Cl)nn1`, the Ratio Ki [1] was 5.05 and the Ki [2] was 1.98 µM.
`CCCc1c(CCl)nnn1-c1c(Cl)cc(C(F)(F)F)cc1Cl` was tested, and the Ratio Ki [1] was > 137, the Ki [3] was 0.0667 µM and the Ki [2] was > 9.15 µM.
`CCCc1nnn(-c2c(Cl)cc(C(F)(F)F)cc2Cl)c1CCl` was tested, and the Ratio Ki [1] was 403, the Ki [3] was 0.000659 µM and the LD50 [4] was 5.17 pmol. For the same compound, the Ki [2] was 0.266 µM.
`CCCCc1cnnn1-c1ccc(C(F)(F)F)cc1` was tested, and the Ratio Ki [1] was > 1.73 and the Ki [2] was > 9.15 µM.
`CCCc1nnn(-c2c(Cl)cc(C(F)(F)F)cc2Cl)c1CO` showed a Ratio Ki [1] of 153, a Ki [3] of 0.00253 µM and a Ki [2] of 0.387 µM.
In the case of `CCCc1cn(-c2c(Cl)cc(C(F)(F)F)cc2Cl)nn1`, the Ratio Ki [1] is reported as 220 and the Ki [2] is reported as 0.47 µM.
`CCCCc1cnnn1-c1c(Cl)cccc1Cl` was tested, and the Ratio Ki [1] was > 4.46 and the Ki [2] was > 9.15 µM.
For `CCCCCc1cn(-c2c(Cl)cc(C(F)(F)F)cc2Cl)nn1`, the Ratio Ki [1] was 50 and the Ki [2] was 1.39 µM.
